Key:
[1] = target: T1, Lysyl oxidase homolog 2 (Homo sapiens) (UniProt Q9Y4K0); assay: Irreversible inhibition of human LOXL2 assessed as catalytic activity preincubated for 2 hrs followed by substrate addition measured every 2 mins for 1 hr by amplex red reagent-based fluorescence assay relative to control; design: concentration or dose not given beside the values
T1 sequence (whole entry): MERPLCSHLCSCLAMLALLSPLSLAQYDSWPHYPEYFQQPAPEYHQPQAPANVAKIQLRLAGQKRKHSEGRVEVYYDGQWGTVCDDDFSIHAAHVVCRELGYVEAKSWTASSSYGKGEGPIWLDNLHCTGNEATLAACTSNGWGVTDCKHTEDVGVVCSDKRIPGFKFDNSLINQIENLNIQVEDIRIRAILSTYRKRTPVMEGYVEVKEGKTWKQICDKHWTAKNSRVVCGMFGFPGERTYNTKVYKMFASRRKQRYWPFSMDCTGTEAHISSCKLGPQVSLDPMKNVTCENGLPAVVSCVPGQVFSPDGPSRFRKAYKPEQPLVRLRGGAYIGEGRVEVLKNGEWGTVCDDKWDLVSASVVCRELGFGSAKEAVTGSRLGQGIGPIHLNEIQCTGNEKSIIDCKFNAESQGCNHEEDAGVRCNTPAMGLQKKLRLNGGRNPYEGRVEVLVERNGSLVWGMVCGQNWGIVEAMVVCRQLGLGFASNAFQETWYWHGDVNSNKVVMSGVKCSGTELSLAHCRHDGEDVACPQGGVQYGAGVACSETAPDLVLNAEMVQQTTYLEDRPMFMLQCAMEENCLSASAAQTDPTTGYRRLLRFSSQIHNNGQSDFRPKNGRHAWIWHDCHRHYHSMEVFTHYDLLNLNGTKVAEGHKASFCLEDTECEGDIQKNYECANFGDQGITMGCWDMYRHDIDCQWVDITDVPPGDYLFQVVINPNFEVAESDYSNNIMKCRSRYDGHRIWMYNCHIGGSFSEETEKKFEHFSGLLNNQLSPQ

[2] = target: T2, Amine oxidase [copper-containing] 3 (Homo sapiens) (UniProt Q16853); assay: Inhibition of SSAO in human plasma assessed as reduction of H2O2 production from oxidative deamination of benzylamine at 10 uM preincubated for 2 hrs followed by substrate addition measured every 2 mins for 1 hr by amplex red reagent-based fluorescence assay relative to control
T2 sequence (whole entry): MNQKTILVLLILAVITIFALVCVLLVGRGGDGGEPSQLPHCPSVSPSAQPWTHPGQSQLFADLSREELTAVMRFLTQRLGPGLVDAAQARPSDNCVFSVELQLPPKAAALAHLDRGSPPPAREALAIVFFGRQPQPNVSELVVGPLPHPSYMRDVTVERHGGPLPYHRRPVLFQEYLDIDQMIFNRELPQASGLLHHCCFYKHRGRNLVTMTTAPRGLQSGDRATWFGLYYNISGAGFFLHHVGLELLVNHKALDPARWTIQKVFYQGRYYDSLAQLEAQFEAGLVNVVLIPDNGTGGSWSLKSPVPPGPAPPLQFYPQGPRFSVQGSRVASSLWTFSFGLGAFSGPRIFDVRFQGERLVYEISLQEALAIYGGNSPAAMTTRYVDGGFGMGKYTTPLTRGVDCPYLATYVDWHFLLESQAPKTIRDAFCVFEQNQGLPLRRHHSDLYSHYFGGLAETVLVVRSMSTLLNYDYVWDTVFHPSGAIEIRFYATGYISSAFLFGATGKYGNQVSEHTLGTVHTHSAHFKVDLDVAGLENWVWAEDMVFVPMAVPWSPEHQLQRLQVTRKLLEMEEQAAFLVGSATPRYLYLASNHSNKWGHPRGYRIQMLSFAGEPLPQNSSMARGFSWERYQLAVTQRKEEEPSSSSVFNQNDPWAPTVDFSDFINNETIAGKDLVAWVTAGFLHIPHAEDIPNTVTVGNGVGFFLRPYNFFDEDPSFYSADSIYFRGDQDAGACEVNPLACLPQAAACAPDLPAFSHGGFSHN
Outline: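 Endogenous SSAO in human plasma was the enzyme source and benzylamine the substrate. After a 2 h preincubation with compound, percent inhibition was calculated relative to a vehicle control and to a control containing 1 μM of the known SSAO inhibitor PXS-4681A.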

Mus musculus [3] = assay: Antifibrotic activity in C57BL/6 mouse assessed as reduction of lung fibrosis administered as po qd for 15 days starting 1 day prior to bleomycin instillation measured on day 14 post bleomycin instillation by Masson's trichrome staining-based assay; type: functional
Outline: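 Lung fibrosis induced in male C57BL/6 mice aged 6 to 7 weeks by a single oropharyngeal dose of bleomycin (1.5 U/kg). Compound given orally once daily at 3, 10, 30 or 60 mg/kg for 15 days, starting 1 day before bleomycin. Lungs taken at day 14 post-bleomycin, stained with H&E and Masson's trichrome, and an Ashcroft score assigned.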

[4] = Cmax in C57BL/6 mouse lung at 30 mg/kg, po by LC-MS/MS analysis; type: ADME, organism-based; design: dose 30 mg/kg, route oral
Outline: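 Normal C57BL/6 mice, n = 3 per time point, received a single oral 30 mg/kg dose formulated in 0.5% methylcellulose.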

Mus musculus [5] = assay: Toxicity in C57BL/6 mouse assessed as mortality at 3 to 60 mg/kg, po qd administered 15 days starting 1 day prior to bleomycin instillation; type: organism-based; conditions: in vivo
Outline: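 Male C57BL/6 mice, 6 to 7 weeks old. Lung fibrosis induced by a single oropharyngeal bleomycin dose (1.5 U/kg). Compound given orally once daily at 3, 10, 30 or 60 mg/kg for 15 days, starting 1 day before bleomycin. Mortality and body weight loss monitored; lungs taken at day 14 post-bleomycin.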

## Cl.NCc1cc(Oc2cccc(C(=O)N3C[C@@H](O)[C@H](F)C3)c2)nc(C(F)(F)F)c1 (racemic)
[1]
  inhibition: 97%
[2]
  inhibition: 16%
Mus musculus [3]
  Activity: Dose-dependent effect
Mus musculus [3]; C57BL/6, po, read-out: MED
  minimal effective dose: 30 mg/kg
[4]
  Cmax: 21 µM
Mus musculus [5]
  Activity: Non-Toxic
